# Measured values as given in ChEMBL document CHEMBL1667774, “Synthesis and evaluation of a class of new coumarin triazole derivatives as potential antimicrobial agents” (2011).
# Assays:
# Saccharomyces cerevisiae = experiment: Antifungal activity against Saccharomyces cerevisiae ATCC 9763 by twofold broth dilution method; format: functional
# Outline: (§1)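 Two-fold broth dilution in 96-well micro-test plates, following NCCLS recommendations. Enoxacin and Chloromycin served as positive controls for bacteria, and Fluconazole for fungi. The read-out is the MIC in µg/mL.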
# Shigella dysenteriae = experiment: Antimicrobial activity against Shigella dysenteriae ATCC 49550 by twofold broth dilution method; format: functional
# Outline: (§2)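 Antibacterial MIC, determined by two-fold serial broth dilution following the NCCLS-recommended method. Clinical antimicrobial drugs were run alongside as positive controls.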
# Micrococcus luteus = experiment: Antimicrobial activity against Micrococcus luteus ATCC 4698 by twofold broth dilution method; format: functional; outline: as §1
# Salmonella typhi = experiment: Antimicrobial activity against Salmonella typhi ATCC 9484 by twofold broth dilution method; format: functional, Salmonella enterica subsp. enterica serovar Typhi; details: Salmonella enterica; outline: as §2
# Staphylococcus aureus [1] = experiment: Antimicrobial activity against Staphylococcus aureus ATCC 25923 by twofold broth dilution method; format: functional; outline: as §1
# Candida albicans = experiment: Antifungal activity against Candida albicans ATCC 76615 by twofold broth dilution method; format: functional; outline: as §1
# Staphylococcus aureus [2] = experiment: Antimicrobial activity against methicillin-resistant Staphylococcus aureus N 315 by twofold broth dilution method; format: functional; outline: as §2
# Aspergillus fumigatus = experiment: Antifungal activity against Aspergillus fumigatus ATCC 96918 by twofold broth dilution method; format: functional; outline: as §1
# Proteus vulgaris = experiment: Antimicrobial activity against Proteus vulgaris ATCC 6896 by twofold broth dilution method; format: functional; outline: as §1
# Escherichia coli = experiment: Antimicrobial activity against Escherichia coli ATCC 25922 by twofold broth dilution method; format: functional; outline: as §1
# Bacillus subtilis = experiment: Antimicrobial activity against Bacillus subtilis ATCC 6633 by twofold broth dilution method; format: functional; outline: as §1
SMILES,MIC (Saccharomyces cerevisiae),MIC (Shigella dysenteriae),MIC (Micrococcus luteus),MIC (Salmonella typhi),MIC (Staphylococcus aureus [1]),MIC (Candida albicans),MIC (Staphylococcus aureus [2]),MIC (Aspergillus fumigatus),MIC (Proteus vulgaris),MIC (Escherichia coli),MIC (Bacillus subtilis)
Cc1cc(=O)oc2cc(OCc3ccc(Cn4cncn4)cc3)cc(OCc3ccc(Cn4cncn4)cc3)c12.Cl,16 µg/mL,16 µg/mL,16 µg/mL,16 µg/mL,8 µg/mL,8 µg/mL,16 µg/mL,16 µg/mL,16 µg/mL,8 µg/mL,16 µg/mL
Cc1cc(=O)oc2cc(OCCCCCCn3cncn3)ccc12,32 µg/mL,32 µg/mL,8 µg/mL,32 µg/mL,8 µg/mL,16 µg/mL,16 µg/mL,32 µg/mL,32 µg/mL,32 µg/mL,8 µg/mL
Cc1cc(=O)oc2cc(OCCCCn3cncn3)cc(OCCCCn3cncn3)c12.Cl,2 µg/mL,1 µg/mL,1 µg/mL,1 µg/mL,1 µg/mL,1 µg/mL,2 µg/mL,2 µg/mL,2 µg/mL,1 µg/mL,1 µg/mL
Cc1cc(=O)oc2cc(OCc3ccc(CBr)cc3)ccc12,256 µg/mL,512 µg/mL,256 µg/mL,512 µg/mL,256 µg/mL,256 µg/mL,512 µg/mL,256 µg/mL,512 µg/mL,512 µg/mL,256 µg/mL
Cc1cc(=O)oc2cc(OCCCCCOc3ccc4c(C)cc(=O)oc4c3)ccc12,256 µg/mL,512 µg/mL,128 µg/mL,512 µg/mL,128 µg/mL,512 µg/mL,256 µg/mL,512 µg/mL,512 µg/mL,256 µg/mL,256 µg/mL
Cc1cc(=O)oc2cc(OCCCCCCBr)ccc12,256 µg/mL,512 µg/mL,64 µg/mL,256 µg/mL,64 µg/mL,256 µg/mL,256 µg/mL,512 µg/mL,256 µg/mL,512 µg/mL,128 µg/mL
Cc1cc(=O)oc2cc(OCc3ccc(COc4ccc5c(C)cc(=O)oc5c4)cc3)ccc12,512 µg/mL,> 512 µg/mL,> 512 µg/mL,> 512 µg/mL,> 512 µg/mL,> 512 µg/mL,> 512 µg/mL,> 512 µg/mL,> 512 µg/mL,> 512 µg/mL,> 512 µg/mL
Cc1cc(=O)oc2cc(OCCCCn3cncn3)ccc12.Cl,4 µg/mL,16 µg/mL,2 µg/mL,16 µg/mL,2 µg/mL,2 µg/mL,8 µg/mL,8 µg/mL,8 µg/mL,4 µg/mL,2 µg/mL
OC(Cn1cncn1)(Cn1cncn1)c1ccc(F)cc1F [FLUCONAZOLE],2 µg/mL,,,,,1 µg/mL,,128 µg/mL,,,
Cc1cc(=O)oc2cc(OCc3ccc(Cn4cncn4)cc3)ccc12.Cl,16 µg/mL,16 µg/mL,8 µg/mL,16 µg/mL,8 µg/mL,8 µg/mL,16 µg/mL,16 µg/mL,16 µg/mL,16 µg/mL,8 µg/mL
Cc1cc(=O)oc2cc(OCCCCCCBr)cc(OCCCCCCBr)c12,128 µg/mL,512 µg/mL,128 µg/mL,512 µg/mL,256 µg/mL,128 µg/mL,512 µg/mL,128 µg/mL,512 µg/mL,512 µg/mL,128 µg/mL
Cc1cc(=O)oc2cc(OCCCCCBr)cc(OCCCCCBr)c12,256 µg/mL,256 µg/mL,128 µg/mL,256 µg/mL,128 µg/mL,128 µg/mL,256 µg/mL,128 µg/mL,256 µg/mL,512 µg/mL,128 µg/mL
Cc1cc(=O)oc2cc(OCCCCOc3ccc4c(C)cc(=O)oc4c3)ccc12,256 µg/mL,512 µg/mL,128 µg/mL,256 µg/mL,128 µg/mL,512 µg/mL,512 µg/mL,512 µg/mL,256 µg/mL,256 µg/mL,128 µg/mL
Cc1cc(=O)oc2cc(OCCCCBr)ccc12,256 µg/mL,512 µg/mL,128 µg/mL,256 µg/mL,128 µg/mL,128 µg/mL,256 µg/mL,512 µg/mL,256 µg/mL,256 µg/mL,128 µg/mL
